The subject of this assay is Mus musculus. In words: Narcotic agonist activity using acetic acid induced writhing in the mouse upon subcutaneous administration. It counts as functional. Put shortly:
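Mouse acetic acid writhing test with subcutaneous dosing. Salt forms were given in distilled water; free bases were dissolved by adding 1 N HCl and then diluted.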

[1] abbreviates: Mus musculus, sc, read-out: ED50.

Bounds are passed on as bounds.

As for `C=C[C@]1(CO)CC2C3Cc4ccc(OC)c5c4C2(CCN3C)C(O5)[C@@H]1O` (stereo partly specified), the ED50 under setting [1] is over 28 µmol/kg.
On the same count and under the same terms, under `COc1ccc2c3c1OC1C(=O)[C@](C)(CCCCc4ccccc4)CC4C(C2)N(CC2CC2)CCC314` (stereo partly specified) stands 2 µmol/kg; under `CC[C@]1(CO)CC2C3Cc4ccc(OC)c5c4C2(CCN3C)C(O5)[C@@H]1O` (stereo partly specified), 2.7 µmol/kg.
With `COc1ccc2c3c1OC1[C@@H](O)[C@](C)(CCCCc4ccccc4)CC4C(C2)N(CC2CCC2)CCC341` (stereo partly specified), the ED50 under setting [1] was 11.3 µmol/kg.
Still for that read-out and setting: the result for `COc1ccc2c3c1OC1[C@H](O)[C@](CO)(CCCCCc4ccccc4)CC4C(C2)N(CC2CC2)CCC341` (stereo partly specified) reads 0.4 µmol/kg; that for `COc1ccc2c3c1OC1[C@H](O)[C@](CO)(CCCCc4ccccc4)CC4C(C2)N(CC2CCC2)CCC341` (stereo partly specified), 0.52 µmol/kg; that for `COc1ccc2c3c1OC1[C@H](O)[C@](CO)(CCCCCc4ccccc4)CC4C(C2)N(C)CCC341` (stereo partly specified), 2.3 µmol/kg.
`COc1ccc2c3c1OC1[C@H](O)[C@](CO)(CCCc4ccccc4)CC4C(C2)N(C)CCC341` (stereo partly specified): the ED50 under setting [1] is 0.39 µmol/kg.
On the same count and under the same terms, under `COc1ccc2c3c1OC1[C@H](O)[C@@](/C=C/Cc4ccccc4)(CO)CC4C(C2)N(C)CCC341` (stereo partly specified) stands 1.1 µmol/kg.
Same read-out and setting: under `CN1CCC23c4c5ccc(O)c4OC2[C@H](O)[C@](CO)(CCCCCc2ccccc2)CC3C1C5` (stereo partly specified) stands 12 µmol/kg.
As to `CN1CCC23c4c5ccc(O)c4OC2[C@H](O)[C@](CO)(CCCCCCc2ccccc2)CC3C1C5` (stereo partly specified), the ED50 under setting [1] was over 19 µmol/kg.
Still for that read-out and setting: under `COc1ccc2c3c1OC1[C@H](O)[C@](CO)(CCc4ccccc4)CC4C(C2)N(CC2CCC2)CCC341` (stereo partly specified) stands 0.7 µmol/kg; under `COc1ccc2c3c1OC1[C@H](O)[C@](CO)(CCCCCc4ccccc4)CC4C(C2)N(CC2CCC2)CCC341` (stereo partly specified), 0.3 µmol/kg; under `OC[C@@]1(CCCCCc2ccccc2)CC2C3Cc4ccc(O)c5c4C2(CCN3CC2CC2)C(O5)[C@@H]1O` (stereo partly specified), over 19 µmol/kg.
As to `OC[C@@]1(CCCc2ccccc2)CC2C3Cc4ccc(O)c5c4C2(CCN3CC2CC2)C(O5)[C@@H]1O` (stereo partly specified), under setting [1], the ED50 turned out to be 0.47 µmol/kg.
On the same count and under the same terms, under `OC[C@@]1(CCCc2ccccc2)CC2C3Cc4ccc(O)c5c4C2(CCN3CC2CCC2)C(O5)[C@@H]1O` (stereo partly specified) stands 0.57 µmol/kg; under `OC[C@@]1(CCCCCc2ccccc2)CC2C3Cc4ccc(O)c5c4C2(CCN3CC2CCC2)C(O5)[C@@H]1O` (stereo partly specified), over 18 µmol/kg.
Still for that read-out and setting: the result for `OC[C@@]1(CCCCc2ccccc2)CC2C3Cc4ccc(O)c5c4C2(CCN3CC2CCC2)C(O5)[C@@H]1O` (stereo partly specified) reads 21.3 µmol/kg.
As to `C[C@@]1(CCc2ccccc2)CC2C3Cc4ccc(O)c5c4C2(CCN3CC2CCC2)C(O5)C1=O` (stereo partly specified), under setting [1], the ED50 was determined as 0.04 µmol/kg.
Same read-out and setting: under `COc1ccc2c3c1OC1[C@H](O)[C@](CO)(CCCCc4ccccc4)CC4C(C2)N(CC2CC2)CCC341` (stereo partly specified) stands 0.22 µmol/kg; under `COc1ccc2c3c1OC1[C@H](O)[C@](CO)(CCc4ccccc4)CC4C(C2)N(CC2CC2)CCC341` (stereo partly specified), 0.61 µmol/kg.
The same measure, in the same setting: under `COc1ccc2c3c1OC1[C@@H](O)[C@](C)(CCc4ccccc4)CC4C(C2)N(CC2CCC2)CCC341` (stereo partly specified) stands 1 µmol/kg.
Regarding `COc1ccc2c3c1OC1[C@H](O)[C@@](/C=C/CCCCc4ccccc4)(CO)CC4C(C2)N(C)CCC341` (stereo partly specified), the ED50 under setting [1] was 13.9 µmol/kg.
Still for that read-out and setting: the result for `COc1ccc2c3c1OC1[C@@H](O)[C@](C)(CCCCc4ccccc4)CC4C(C2)N(CC2CC2)CCC341` (stereo partly specified) reads 0.5 µmol/kg.
On the same count and under the same terms, under `CCCC[C@]1(CO)CC2C3Cc4ccc(OC)c5c4C2(CCN3C)C(O5)[C@@H]1O` (stereo partly specified) stands 13.7 µmol/kg; under `COc1ccc2c3c1O[C@H]1[C@H](O)[C@](CO)(C(O)c4ccccc4)CC4[C@@H](C2)N(C)CC[C@@]341` (stereo partly specified), 2.3 µmol/kg.
In turn, `COc1ccc2c3c1O[C@H]1[C@H]4OC[C@@]4(C(O)c4ccccc4)CC4[C@@H](C2)N(C)CC[C@@]341` (stereo partly specified) returned an ED50 of 11.9 µM/kg. The ED50 under setting [1] stood at 6.8 µmol/kg.
`COc1ccc2c3c1OC1[C@H]4OC[C@@]4(CCCc4ccccc4)CC4C(C2)N(CC2CCC2)CCC341` (stereo partly specified): the ED50 under setting [1] was determined as 4.4 µmol/kg.
On the same count and under the same terms, under `COc1ccc2c3c1OC1[C@H]4OC[C@@]4(CCc4ccccc4)CC4C(C2)N(CC2CCC2)CCC341` (stereo partly specified) stands over 16 µmol/kg; under `Oc1ccc2c3c1OC1[C@H]4OC[C@@]4(CCCCc4ccccc4)CC4C(C2)N(CC2CC2)CCC341` (stereo partly specified), 0.015 µmol/kg; under `COc1ccc2c3c1OC1[C@H]4OC[C@@]4(CCCCc4ccccc4)CC4C(C2)N(CC2CCC2)CCC341` (stereo partly specified), 2.8 µmol/kg.
The same measure, in the same setting: the result for `CN1CCC23c4c5ccc(O)c4OC2[C@H]2OC[C@@]2(CCCCCc2ccccc2)CC3C1C5` (stereo partly specified) reads 0.028 µmol/kg.
Same read-out and setting: the result for `CN1CCC23c4c5ccc(O)c4OC2[C@H]2OC[C@@]2(CCc2ccccc2)CC3C1C5` (stereo partly specified) reads 0.048 µmol/kg; that for `COc1ccc2c3c1OC1[C@H]4OC[C@@]4(CCCc4ccccc4)CC4C(C2)N(C)CCC341` (stereo partly specified), 0.046 µmol/kg.
As to `CN1CCC23c4c5ccc(O)c4OC2[C@H]2OC[C@@]2(CCCCc2ccccc2)CC3C1C5` (stereo partly specified), the ED50 under setting [1] came to 0.024 µmol/kg.
`COc1ccc2c3c1OC1[C@H]4OC[C@@]4(CCCCCc4ccccc4)CC4C(C2)N(C)CCC341` (stereo partly specified): under setting [1], the ED50 is 1.3 µmol/kg.
The same measure, in the same setting: the result for `COc1ccc2c3c1OC1[C@H]4OC[C@@]4(CCc4ccccc4)CC4C(C2)N(C)CCC341` (stereo partly specified) reads 0.9 µmol/kg.
`Oc1ccc2c3c1OC1[C@H]4OC[C@@]4(CCCc4ccccc4)CC4C(C2)N(CC2CCC2)CCC341` (stereo partly specified): the ED50 under setting [1] was 0.06 µmol/kg.
Take `CN1CCC23c4c5ccc(O)c4OC2[C@H]2OC[C@@]2(CCCc2ccccc2)CC3C1C5` (stereo partly specified): the ED50 under setting [1] was found to be 0.019 µmol/kg.
On the same count and under the same terms, the result for `COc1ccc2c3c1OC1[C@H]4OC[C@@]4(CCCCc4ccccc4)CC4C(C2)N(C)CCC341` (stereo partly specified) reads 0.005 µmol/kg; that for `COc1ccc2c3c1OC1[C@H]4OC[C@@]4(CCCCc4ccccc4)CC4C(C2)N(CC2CC2)CCC341` (stereo partly specified), 0.61 µmol/kg.
Same read-out and setting: the result for `COc1ccc2c3c1OC1[C@H](O)[C@](CO)(CCCCCCc4ccccc4)CC4C(C2)N(C)CCC341` (stereo partly specified) reads 4.5 µmol/kg; that for `COc1ccc2c3c1OC1[C@H](O)[C@](CO)(CCCCc4ccccc4)CC4C(C2)N(C)CCC341` (stereo partly specified), 0.014 µmol/kg.
On the same count and under the same terms, under `OC[C@@]1(CCCCc2ccccc2)CC2C3Cc4ccc(O)c5c4C2(CCN3CC2CC2)C(O5)[C@@H]1O` (stereo partly specified) stands 11 µmol/kg.
As to `C[C@@]1(CCCCc2ccccc2)CC2C3Cc4ccc(O)c5c4C2(CCN3CC2CC2)C(O5)C1=O` (stereo partly specified), the ED50 under setting [1] turned out to be 0.11 µmol/kg.
Regarding `COc1ccc2c3c1OC1[C@H](O)[C@@](C=CCCCc4ccccc4)(CO)CC4C(C2)N(C)CCC341` (stereo partly specified), under setting [1], the ED50 worked out at 4 µmol/kg.
Still for that read-out and setting: under `OC[C@@]1(CCc2ccccc2)CC2C3Cc4ccc(O)c5c4C2(CCN3CC2CC2)C(O5)[C@@H]1O` (stereo partly specified) stands 0.95 µmol/kg; under `CN1CCC23c4c5ccc(O)c4OC2[C@H](O)[C@](CO)(CCCCc2ccccc2)CC3C1C5` (stereo partly specified), 0.003 µmol/kg; under `COc1ccc2c3c1OC1C(=O)[C@](C)(CCc4ccccc4)CC4C(C2)N(CC2CCC2)CCC314` (stereo partly specified), 0.19 µmol/kg.
Turning to `COc1ccc2c3c1OC1[C@H](O)[C@](CO)(CCCc4ccccc4)CC4C(C2)N(CC2CC2)CCC341` (stereo partly specified), under setting [1], the ED50 is 0.13 µmol/kg.
Turning to `COc1ccc2c3c1OC1[C@H](O)[C@](CO)(CCCc4ccccc4)CC4C(C2)N(CC2CCC2)CCC341` (stereo partly specified), the ED50 under setting [1] is 0.04 µmol/kg.
Same read-out and setting: the result for `C[C@@]1(CCCCc2ccccc2)CC2C3Cc4ccc(O)c5c4C2(CCN3CC2CCC2)C(O5)C1=O` (stereo partly specified) reads 0.17 µmol/kg; that for `COc1ccc2c3c1OC1C(=O)[C@](C)(CCCCc4ccccc4)CC4C(C2)N(CC2CCC2)CCC314` (stereo partly specified), 5.6 µmol/kg; that for `CN1CCC23c4c5ccc(O)c4OC2[C@H](O)[C@](CO)(CCc2ccccc2)CC3C1C5` (stereo partly specified), 0.004 µmol/kg.
Take `COc1ccc2c3c1OC1[C@H](O)[C@](CO)(CCc4ccccc4)CC4C(C2)N(C)CCC341` (stereo partly specified): the ED50 under setting [1] is 0.028 µmol/kg.
The same measure, in the same setting: under `CN1CCC23c4c5ccc(O)c4OC2[C@H](O)[C@](CO)(CCCc2ccccc2)CC3C1C5` (stereo partly specified) stands 0.85 µmol/kg; under `OC[C@@]1(CCc2ccccc2)CC2C3Cc4ccc(O)c5c4C2(CCN3CC2CCC2)C(O5)[C@@H]1O` (stereo partly specified), 2.5 µmol/kg; under `CCCC[C@]1(CO)CC2C3Cc4ccc(O)c5c4C2(CCN3C)C(O5)[C@@H]1O` (stereo partly specified), 0.56 µmol/kg.
As for `COc1ccc2c3c1OC1C4OC[C@@]4(CCc4ccccc4)CC4C(C2)N(CC2CC2)CCC341` (single isomer, unassigned), the ED50 under setting [1] amounted to 0.57 µmol/kg.
Still for that read-out and setting: the result for `Oc1ccc2c3c1OC1C4OC[C@@]4(CCc4ccccc4)CC4C(C2)N(CC2CCC2)CCC341` (single isomer, unassigned) reads 0.39 µmol/kg; that for `Oc1ccc2c3c1OC1C4OC[C@@]4(CCCc4ccccc4)CC4C(C2)N(CC2CC2)CCC341` (single isomer, unassigned), 0.003 µmol/kg.
As to `Oc1ccc2c3c1OC1C4OC[C@@]4(CCCCc4ccccc4)CC4C(C2)N(CC2CCC2)CCC341` (single isomer, unassigned), under setting [1], the ED50 worked out at 0.05 µmol/kg.
Still for that read-out and setting: under `Oc1ccc2c3c1OC1C4OC[C@@]4(CCc4ccccc4)CC4C(C2)N(CC2CC2)CCC341` (single isomer, unassigned) stands 0.04 µmol/kg.
For the compound `COc1ccc2c3c1O[C@H]1[C@@H](O)C=C[C@H]4[C@@H](C2)N(C)CC[C@@]341` [CODEINE], the ED50 under setting [1] was 10.3 µmol/kg.
Same read-out and setting: under `COc1ccc2c3c1O[C@H]1C(=O)CC[C@H]4[C@@H](C2)N(C)CC[C@]314` [HYDROCODONE] stands 2.4 µmol/kg.

Values taken from ChEMBL document CHEMBL1122246, “Analgesic narcotic antagonists. 15. Potent narcotic agonist 7 beta-(arylalkyl)-4,5 alpha-epoxymorphinans” (1983).
